From PMC3609526 (Diabetes Care, 2013)

Assay: Euglycemic clamp study: pharmacodynamics by glucose infusion rate
Format: in vivo, human (type 1 diabetic patients)
Settings: for GIR tmax50 (time to reach 50% of maximum GIR) / GIR tmax (time to reach maximum GIR): euglycemic clamp, 12 patients, mean ± SD
Procedure, shortened: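 Crossover design with a 5–21 d washout, in fasting C-peptide-negative patients. During a 3–7 h run-in, IV human insulin/glucose held plasma glucose at 5.5 ± 1.1 mmol/L, with insulin tapered off over the last hour. At time 0, a fast-acting insulin analogue was injected into abdominal s.c. fat. Variable 10% glucose then ran for 8 h. Arterialized venous glucose (arm warmed at 55°C) was measured every 5–10 min in duplicate, and GIR AUC was calculated.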

[1] = 9 × 2 IU dispersed s.c. boluses

insulin aspart
GIR tmax50 (time to reach 50% of maximum GIR) (1 × 18 IU single s.c. bolus): 49 ± 16 min
GIR tmax (time to reach maximum GIR) (1 × 18 IU single s.c. bolus): 127 ± 93 min
GIR tmax50 (time to reach 50% of maximum GIR) [1]: 38 ± 9 min
GIR tmax (time to reach maximum GIR) [1]: 68 ± 33 min
shortening of time to reach maximum GIR (9 × 2 IU vs. 1 × 18 IU): ~50%
